Experimental data from ChEMBL document CHEMBL1157465, “Design, synthesis, and biological evaluation of novel 3-aryl-4-(1H-indole-3yl)-1,5-dihydro-2H-pyrrole-2-ones as vascular endothelial growth factor receptor (VEGF-R) inhibitors” (J Med Chem, 2008).

Key:
[1] = molecular target: T1, Receptor-type tyrosine-protein kinase FLT3 (Homo sapiens, UniProt P36888); test: Inhibition of human recombinant FLT3
T1 sequence (P36888 whole entry): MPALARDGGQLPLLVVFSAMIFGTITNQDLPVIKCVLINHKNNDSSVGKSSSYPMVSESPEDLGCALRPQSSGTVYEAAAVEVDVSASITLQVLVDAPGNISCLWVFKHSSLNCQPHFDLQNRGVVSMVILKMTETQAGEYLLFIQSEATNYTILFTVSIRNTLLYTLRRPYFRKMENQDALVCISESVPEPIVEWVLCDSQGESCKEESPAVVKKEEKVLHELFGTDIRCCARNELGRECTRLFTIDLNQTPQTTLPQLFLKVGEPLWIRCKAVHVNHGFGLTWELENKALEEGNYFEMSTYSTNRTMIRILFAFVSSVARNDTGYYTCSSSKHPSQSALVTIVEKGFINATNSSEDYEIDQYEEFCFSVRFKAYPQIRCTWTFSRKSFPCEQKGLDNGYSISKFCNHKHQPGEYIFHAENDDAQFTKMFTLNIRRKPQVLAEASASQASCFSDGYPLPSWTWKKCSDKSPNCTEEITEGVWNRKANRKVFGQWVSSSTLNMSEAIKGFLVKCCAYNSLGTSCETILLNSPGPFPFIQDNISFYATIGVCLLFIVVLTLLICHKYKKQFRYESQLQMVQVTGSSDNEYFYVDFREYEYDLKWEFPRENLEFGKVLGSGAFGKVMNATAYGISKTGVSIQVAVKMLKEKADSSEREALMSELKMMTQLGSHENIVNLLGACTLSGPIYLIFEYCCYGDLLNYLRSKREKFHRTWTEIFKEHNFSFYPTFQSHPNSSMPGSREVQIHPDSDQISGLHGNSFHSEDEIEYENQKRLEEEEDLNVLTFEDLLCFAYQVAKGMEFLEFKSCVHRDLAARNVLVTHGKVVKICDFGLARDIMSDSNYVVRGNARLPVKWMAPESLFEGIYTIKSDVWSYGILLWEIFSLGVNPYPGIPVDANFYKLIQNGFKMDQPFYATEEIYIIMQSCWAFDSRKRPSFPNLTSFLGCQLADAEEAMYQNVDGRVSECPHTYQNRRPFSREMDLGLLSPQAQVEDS
Procedure, shortened: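 Human kinases expressed in Sf9 cells via baculovirus as GST or His fusions and affinity purified. 33PanQinase assay in 60 mM HEPES-NaOH pH 7.5, 3 mM MgCl2, 3 mM MnCl2, 3 µM orthovanadate, 1.2 mM DTT, 1 µM [γ-33P]ATP, 1% DMSO; 30 °C, 80 min. Substrates: poly(Glu,Tyr) 4:1 for ERBB2, IGF1-R and SRC; poly(Ala,Glu,Lys,Tyr) 6:2:5:1 for FLT3. IC50 from 10 concentrations by scintillation counting.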

[2] = molecular target: Vascular endothelial growth factor receptor 2 (Homo sapiens, UniProt P35968); test: Inhibition of human recombinant VEGFR2
Chain of Vascular endothelial growth factor receptor 2 (P35968 whole entry, the tested form may be a part): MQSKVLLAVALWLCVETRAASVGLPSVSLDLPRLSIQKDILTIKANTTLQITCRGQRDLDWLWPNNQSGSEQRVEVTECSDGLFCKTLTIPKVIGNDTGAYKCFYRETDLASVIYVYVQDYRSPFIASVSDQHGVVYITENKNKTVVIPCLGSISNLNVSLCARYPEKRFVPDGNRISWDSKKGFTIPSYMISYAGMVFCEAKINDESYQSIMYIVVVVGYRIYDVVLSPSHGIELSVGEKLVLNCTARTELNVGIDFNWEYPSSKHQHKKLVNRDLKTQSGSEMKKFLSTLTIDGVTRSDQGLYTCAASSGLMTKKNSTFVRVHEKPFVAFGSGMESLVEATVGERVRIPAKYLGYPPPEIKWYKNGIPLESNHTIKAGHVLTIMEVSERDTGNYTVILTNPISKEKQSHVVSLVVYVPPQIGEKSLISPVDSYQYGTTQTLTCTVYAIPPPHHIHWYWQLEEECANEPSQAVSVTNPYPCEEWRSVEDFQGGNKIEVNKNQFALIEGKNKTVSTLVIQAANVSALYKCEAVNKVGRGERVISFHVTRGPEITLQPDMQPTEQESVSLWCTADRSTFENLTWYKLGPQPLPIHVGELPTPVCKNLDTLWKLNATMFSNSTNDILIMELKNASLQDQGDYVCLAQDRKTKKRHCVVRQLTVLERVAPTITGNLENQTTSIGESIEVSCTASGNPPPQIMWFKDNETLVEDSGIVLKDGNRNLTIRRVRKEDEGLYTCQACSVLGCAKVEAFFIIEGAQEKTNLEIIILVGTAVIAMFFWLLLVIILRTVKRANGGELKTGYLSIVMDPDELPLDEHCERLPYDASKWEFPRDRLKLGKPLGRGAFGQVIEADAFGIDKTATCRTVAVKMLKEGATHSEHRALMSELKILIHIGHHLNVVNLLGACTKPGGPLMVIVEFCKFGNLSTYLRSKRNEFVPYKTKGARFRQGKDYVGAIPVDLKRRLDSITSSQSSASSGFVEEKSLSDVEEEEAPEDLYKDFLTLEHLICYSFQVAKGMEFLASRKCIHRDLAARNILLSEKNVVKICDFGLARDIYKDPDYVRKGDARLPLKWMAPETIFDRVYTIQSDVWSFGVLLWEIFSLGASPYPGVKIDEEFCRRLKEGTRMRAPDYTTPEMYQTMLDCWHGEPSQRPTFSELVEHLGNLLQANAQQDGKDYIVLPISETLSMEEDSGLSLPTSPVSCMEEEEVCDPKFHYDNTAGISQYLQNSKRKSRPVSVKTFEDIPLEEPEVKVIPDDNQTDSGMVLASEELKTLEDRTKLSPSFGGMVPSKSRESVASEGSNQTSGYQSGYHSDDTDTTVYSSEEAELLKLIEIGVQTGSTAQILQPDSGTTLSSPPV
Procedure, shortened: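 Recombinant human tyrosine kinases (EPHB4, TIE2, VEGF-R2, VEGF-R3), expressed in Sf9 insect cells as GST- or His-fusions, with poly(Glu,Tyr) 4:1 as substrate. Conditions: 1 µM [γ-33P]ATP, pH 7.5 HEPES buffer with Mg/Mn, DTT and vanadate, 30 °C for 80 min, 1% DMSO. Ten concentrations were tested and IC50 came from scintillation counting of incorporated 33P.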

[3] = molecular target: T2, Serine/threonine-protein kinase PLK4 (Homo sapiens, UniProt O00444); test: Inhibition of human recombinant SAK
T2 sequence (O00444 whole entry): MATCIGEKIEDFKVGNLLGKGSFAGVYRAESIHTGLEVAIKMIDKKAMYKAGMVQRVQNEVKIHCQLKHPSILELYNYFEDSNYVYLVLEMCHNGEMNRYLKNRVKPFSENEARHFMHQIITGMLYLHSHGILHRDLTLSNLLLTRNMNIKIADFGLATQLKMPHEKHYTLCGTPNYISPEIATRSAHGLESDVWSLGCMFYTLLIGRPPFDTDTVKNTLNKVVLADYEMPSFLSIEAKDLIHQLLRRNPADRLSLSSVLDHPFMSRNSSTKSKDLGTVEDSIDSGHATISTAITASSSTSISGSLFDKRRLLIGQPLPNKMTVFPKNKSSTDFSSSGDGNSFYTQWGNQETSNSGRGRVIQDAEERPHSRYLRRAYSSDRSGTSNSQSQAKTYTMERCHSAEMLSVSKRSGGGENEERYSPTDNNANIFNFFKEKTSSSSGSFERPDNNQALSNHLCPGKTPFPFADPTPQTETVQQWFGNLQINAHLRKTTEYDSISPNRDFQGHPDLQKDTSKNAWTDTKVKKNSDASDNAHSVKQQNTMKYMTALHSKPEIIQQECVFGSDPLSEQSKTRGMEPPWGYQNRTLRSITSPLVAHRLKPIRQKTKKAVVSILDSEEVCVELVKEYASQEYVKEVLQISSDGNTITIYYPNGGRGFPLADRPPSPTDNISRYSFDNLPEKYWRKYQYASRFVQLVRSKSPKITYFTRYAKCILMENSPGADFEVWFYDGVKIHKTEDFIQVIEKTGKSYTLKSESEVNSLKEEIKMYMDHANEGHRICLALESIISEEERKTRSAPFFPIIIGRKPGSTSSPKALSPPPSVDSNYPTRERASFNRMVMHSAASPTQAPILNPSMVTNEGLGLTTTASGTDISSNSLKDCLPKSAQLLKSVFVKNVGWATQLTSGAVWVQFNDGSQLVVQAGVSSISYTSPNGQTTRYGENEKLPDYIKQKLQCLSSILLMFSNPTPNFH
Procedure, shortened: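 Human kinase expressed from cDNA in Sf9 cells (baculovirus) as GST- or His-tagged protein, affinity-purified. 10 compound concentrations, 1% DMSO final, 30 °C for 80 min. Stopped with H₃PO₄, 33P incorporation counted, IC50 derived.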

[4] = molecular target: T3, Aurora kinase A (Homo sapiens, UniProt O14965); test: Inhibition of human recombinant Aurora A
T3 sequence (O14965 whole entry): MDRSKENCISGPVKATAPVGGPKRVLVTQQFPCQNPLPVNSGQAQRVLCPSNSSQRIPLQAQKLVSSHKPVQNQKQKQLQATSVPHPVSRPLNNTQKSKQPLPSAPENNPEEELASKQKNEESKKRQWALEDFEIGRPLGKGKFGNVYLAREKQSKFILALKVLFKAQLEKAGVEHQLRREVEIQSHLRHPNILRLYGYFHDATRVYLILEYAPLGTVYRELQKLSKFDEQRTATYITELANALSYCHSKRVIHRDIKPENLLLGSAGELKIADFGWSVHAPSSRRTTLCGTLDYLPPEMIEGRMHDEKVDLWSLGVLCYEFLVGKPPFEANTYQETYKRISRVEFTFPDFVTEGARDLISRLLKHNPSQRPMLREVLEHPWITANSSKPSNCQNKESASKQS
Procedure, shortened: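 Aurora-A or Aurora-B, human cDNA expressed in Sf9 cells as tagged recombinant protein, phosphorylating Tetra(LRRWSLG). Reactions used 60 mM HEPES pH 7.5, Mg2+/Mn2+ (3 mM each), 1.2 mM DTT, vanadate and 1 µM [γ-33P]ATP, ran 80 min at 30 °C and were stopped with 2% H3PO4.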

SMILES | IC50 [1] [µM] | IC50 [2] [µM] | IC50 [3] [µM] | IC50 [4] [µM]
COc1cc(C2=C(c3c[nH]c4ccccc34)CNC2=O)cc(OC)c1OC | 6.1 | 0.031 | 10 | 16
COc1cc(C2=C(c3cn(CC(O)CO)c4ccccc34)CNC2=O)cc(OC)c1OC (centres undefined) | 3 | 4.2 | 16 | 47
COc1cc(C2=C(c3cn(C)c4ccccc34)C(=O)NC2)cc(OC)c1OC | 5 | 15 | 9.2 | 3.2
COc1cc(C2=C(c3cn(COC(C)(C)C)c4ccccc34)CNC2=O)cc(OC)c1OC | 20 | 4.4 | 28 | 30

Now from value to compound:

IC50 [1] [µM] | IC50 [2] [µM] | IC50 [3] [µM] | IC50 [4] [µM] | SMILES
2.2 | 11 | 7.7 | 3.2 | COc1cc(C2=C(c3c[nH]c4ccccc34)C(=O)NC2)cc(OC)c1OC
9.9 | 13 | 12 | 16 | COc1ccc(C2=C(c3c[nH]c4ccccc34)C(=O)NC2)cc1
